Assay results taken from ChEMBL document CHEMBL3632468, “Discovery and optimisation studies of antimalarial phenotypic hits” (Eur J Med Chem, 2015).
≈ marks a conversion by molar mass, not a printed value.

What was measured:
[1] = Solubility in phosphate buffer at pH 6.5 by nephelometry; format: physicochemical
Plasmodium berghei [2] = assay: Antimalarial activity against Plasmodium berghei ANKA expressing GFP infected in NMRI mouse assessed as increase in mouse survival at 50 mg/kg, ip qd administered as single dose on day 0 to 4 of exposure measured on day 5 post exposure by FACS method (reference value: 7 days); format: functional
Outline: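 P. berghei ANKA GFP infection in mice, dosed intraperitoneally at 50 mg/kg/day × 4. An untreated control group and a chloroquine 10 mg/kg ip reference group were included. Read-outs were % reduction in parasitaemia and mean survival in days.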

Liver = assay: Intrinsic clearance in mouse liver microsomes assessed as compound metabolized at 1 uM pre-incubated at 37 degC before addition of NADPH-generating system by LC/MS method; format: ADME
Liver microsome [3] = assay: Intrinsic clearance in human liver microsomes assessed as compound metabolized at 1 uM pre-incubated at 37 degC before addition of NADPH-generating system by LC/MS method; format: ADME
[4] = Drug metabolism in mouse liver microsomes at 1 uM by LC/MS method; format: ADME
Plasmodium berghei [5] = assay: Antimalarial activity against Plasmodium berghei ANKA expressing GFP infected in NMRI mouse assessed as inhibition of parasitemia at 50 mg/kg, ip qd administered as single dose on day 0 to 4 of exposure measured on day 5 post exposure by FACS method relative to control; format: functional
Outline: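 P. berghei ANKA GFP infection in mice; dosed intraperitoneally at 50 mg/kg/day × 4, with chloroquine 10 mg/kg ip as reference and untreated controls. Read-out was % reduction in parasitaemia relative to controls, with survival in days also recorded.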

Liver microsome [6] = assay: Drug metabolism in human liver microsomes at 1 uM by LC/MS method; format: ADME

SMILES: Cc1cc(/C=C2\S/C(=N\c3ccccc3)N(C3CCCCC3)C2=O)c(C)n1-c1ccc(F)cc1
- solubility kinetic [1]: 0.8 µg/mL (≈ 1.69 µM)
- Survival (Plasmodium berghei [2]): 6 days
- CLH (Liver): 55 µL/min/mg
- CLH (Liver microsome [3]): 360 µL/min/mg
- Drug metabolism [4]: metabolite_notdetected
- inhibition in vivo at 50 mg/kg (Plasmodium berghei [5]): 12%
- Drug metabolism (Liver microsome [6]): metabolite_notdetected
